Reference: ChEMBL document CHEMBL2176871, “Development of ligands at γ-aminobutyrric acid type A (GABAA) receptor subtype as new agents for pain relief” (Bioorg Med Chem, 2011)
Activity calls are given as the source filed them.

Legend:
[1] = Displacement of [3H]Ro151788 from GABA(A)/BzR in bovine cerebral cortex membrane; format: cell membranes, Bos taurus
Summary of the method: (§1)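 Bovine cerebral cortex membranes in 50 mM Tris-citrate pH 7.4; [3H]flumazenil displacement. Compounds first tested at a fixed 10 µM; Ki determined only when inhibition exceeded 80%, using at least six concentrations. Five experiments run in triplicate; IC50 obtained by iterative curve fitting and converted to Ki with the Cheng–Prusoff equation.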

Bos taurus = organism: Bos taurus; experiment: Displacement of [3H]Ro151788 from GABA(A)/BzR in bovine cerebral cortex membrane at 10 uM; format: cell membranes; summary of the method: as §1
Mus musculus [2] = experiment: Anxiolytic activity in ip dosed Swiss albino mouse pain model after 30 mins by light/dark box test; format: functional, organism-based
Summary of the method: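 Male Swiss albino mice were tested in a light/dark box 30 min after dosing. Read-outs were transfers between compartments and time spent in the illuminated side. Dose volume was 10 ml/kg. Results are means ± SEM of 8 mice.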

Mus musculus [3] = experiment: Anxiolytic activity in ip dosed Swiss albino mouse pain model after 30 mins by light/dark box test in presence of flumazenil; format: functional, organism-based
Summary of the method: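 Light/dark box test in male Swiss albino mice, with drug given 30 min before testing and flumazenil 100 mg/kg i.p. co-administered before the test. Read-outs were transfers between compartments and time in the lit side. Results are means ± SEM of 8 mice.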

Rattus norvegicus [4] = experiment: Toxicity in Sprague-Dawley rat mononeuropathy pain model assessed as effect on contralateral paw pressure at 30 mg/kg, po after 15 mins by paw pressure test; format: organism-based; set-up: dose 30 mg/kg, route oral; conditions: in vivo, 0.25 h
Summary of the method: (§2)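 Same sciatic-ligation rat model, 14 days after surgery. Threshold measured on the non-operated contralateral hind paw by analgesimeter at 32 g/s; first-struggle endpoint; 250 g cut-off; pretest rats outside 40–75 g rejected. Compound given po in 10 ml/kg; readings at 15, 30 and 45 min.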

Rattus norvegicus [5] = experiment: Toxicity in Sprague-Dawley rat mononeuropathy pain model assessed as effect on contralateral paw pressure at 30 mg/kg, po after 45 mins by paw pressure test; format: organism-based; set-up: dose 30 mg/kg, route oral; conditions: in vivo, 0.75 h; summary of the method: as §2
Rattus norvegicus [6] = experiment: Antinociceptive activity in Sprague-Dawley rat mononeuropathy pain model assessed as increase in injured paw pressure at 30 mg/kg, po after 15 mins by paw pressure test relative to non-treated control; format: functional
Summary of the method: (§3)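 Chronic constriction injury: loose ligatures placed on the common sciatic nerve under chloral hydrate; contralateral sham dissection. Tested 14 days after surgery. Paw pressure applied at 32 g/s; threshold taken as the force causing the first struggle; cut-off 250 g; pretest outliers (<40 g or >75 g) excluded. Oral dosing in 10 ml/kg; read at 15, 30 and 45 min; compared with a CMC-treated group.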

Rattus norvegicus [7] = experiment: Antinociceptive activity in Sprague-Dawley rat mononeuropathy pain model assessed as increase in injured paw pressure at 30 mg/kg, po after 45 mins by paw pressure test relative to non-treated control; format: functional; summary of the method: as §3
Rattus norvegicus [8] = experiment: Toxicity in Sprague-Dawley rat mononeuropathy pain model assessed as effect on contralateral paw pressure at 30 mg/kg, po after 30 mins by paw pressure test; format: organism-based; set-up: dose 30 mg/kg, route oral; conditions: in vivo, 0.5 h; summary of the method: as §2
Rattus norvegicus [9] = experiment: Antinociceptive activity in Sprague-Dawley rat mononeuropathy pain model assessed as increase in injured paw pressure at 30 mg/kg, po after 30 mins by paw pressure test relative to non-treated control; format: functional; summary of the method: as §3

| Compound | Ki [1] [nM] | inhibition (Bos taurus) [%] | Activity (Rattus norvegicus [4]) [g] | Activity (Rattus norvegicus [5]) [g] | Activity (Rattus norvegicus [6]) [g] | Activity (Rattus norvegicus [7]) [g] | Activity (Rattus norvegicus [8]) [g] | Activity (Rattus norvegicus [9]) [g] | other results |
| --- | --- | --- | --- | --- | --- | --- | --- | --- | --- |
| Cc1cnn2c1n[n+]([O-])c1ccc(OCC(C)c3ccccc3)cc12 (racemic) | 361 | > 80 | – | – | – | – | – | – | – |
| Cc1cnn2c1nnc1ccc(NCc3ccccc3)cc12 | 2.78 | > 80 | – | – | – | – | – | – | – |
| CN1C(=O)CN=C(c2ccccc2)c2cc(Cl)ccc21 | – | – | – | – | – | – | – | – | Activity (Mus musculus [2]): Active; Activity (Mus musculus [3]): inactive |
| COc1ccccc1CNc1ccc2c(c1)n1ncc(C)c1n[n+]2[O-] | 0.78 | > 80 | – | – | – | – | – | – | – |
| [O-][n+]1nc2c(I)cnn2c2cc(NCc3ccc(Cl)cc3)ccc21 | 2.44 | > 80 | – | – | – | – | – | – | – |
| O=C(OCc1cccs1)c1cnn2c1n[n+]([O-])c1ccc(Cl)cc12 | 6.8 | – | 59.3 | 60.9 | 33.6 | 32.8 | 57.8 | 35.2 | – |
| O=C(c1cccs1)c1cnn2c1n[n+]([O-])c1ccc(Oc3ccccc3)cc12 | – | – | 60.6 | 61.2 | 37.7 | 43.2 | 57.8 | 38.4 | – |
| [O-][n+]1nc2c(I)cnn2c2cc(OCc3ccccc3)ccc21 | – | – | 62.7 | 65.1 | 37.1 | 36.4 | 59.2 | 46.5 | – |
| [O-][n+]1nc2c(I)cnn2c2cc(NCCc3ccccc3)ccc21 | 14.7 | > 80 | – | – | – | – | – | – | – |
